Measured values pooled from the literature.
Protocols differ between the studies behind these lines.
Target: Serine/threonine-protein kinase Nek6 (NEK6, Homo sapiens, UniProt Q9HC98)

`C[C@@H]1CCN(c2nccc(-c3cnn4ncccc34)n2)C1` gave a remaining binding of 100% (binding; 1 µM).
The remaining binding of `O=C(c1ccc(Nc2ncc(Cl)c(-c3cc4ccccc4s3)n2)cc1)N1CCC(N2CCCC2)CC1` is reported as 35% (binding; competition with immobilised ligand; 1 µM).
The remaining binding of `CN(C)c1ncc(F)c(-c2cnn3ncccc23)n1` is reported as 99% (binding; 1 µM).
With `O=C(NCCCN1CCOCC1)c1ccc(Nc2ncc(Cl)c(-c3ccc(Cl)s3)n2)cc1` the remaining binding was 2.5% (binding; competition with immobilised ligand; 1 µM).
With `CS(=O)(=O)N1CCCC(NC(=O)[C@H](CCC2CCCCC2)NC(=O)c2ccc(CNC(=O)c3cnc4ccccn34)cc2)C1` (stereo partly shown) the remaining binding was 100% (cell-free assay; competition with immobilised ligand; 0.1 µM).
`CN(CCCC(F)(F)F)c1nccc(-c2cnn3ncccc23)n1` gave a remaining binding of 100% (binding; 1 µM).
For `CCC(=O)N[C@H]1CC[C@@H](C(=O)N(C)c2ccc(-c3nc4ccccc4o3)cc2)C1`, the remaining binding was 85% (cell-free assay; competition with immobilised ligand; 1 µM).
With `N[C@@H]1CCN(c2nccc(-c3cnn4ncccc34)n2)C1` the remaining binding was 100% (binding; 1 µM).
With `O=C(c1ccc(Nc2ncc(Cl)c(-c3ccc(Cl)s3)n2)cc1)N1CCC(N2CCCC2)CC1` the remaining binding was 9.9% (binding; competition with immobilised ligand; 1 µM).
`COc1cc(-c2cn(C3CCc4ccccc4N(CC(F)(F)F)C3=O)nn2)ccc1-n1ccc(C)n1` (stereo not shown) has a remaining binding of 100% (cell-free assay; competition with immobilised ligand; 1 µM).
`CNC(=O)[C@@H]1CC[C@@H](n2c(-c3ccc4cnccc4c3)nc3ccc(C(=O)NCc4cccc(C(N)=O)c4)cc32)C1` has a remaining binding of 97% (binding; competition with immobilised ligand; 1 µM).
The remaining binding of `C[C@H](c1cccc(C#N)c1)n1cc(Cl)cc(C(N)=O)c1=N` is reported as 94% (cell-free assay; competition with immobilised ligand; 1 µM).
`COc1ccnn2ncc(-c3ccnc(N(C)C)n3)c12` gave a remaining binding of 100% (binding; 1 µM).
`CCCOc1ccc([C@@H]2[C@@H](C(=O)O)[C@H](c3ccc4c(c3)OCO4)CN2CC(=O)Nc2c(CC)cccc2CC)cc1` has a remaining binding of 92% (cell-free assay; competition with immobilised ligand; 1 µM).
`CCN1CCN(Cc2ccc(C(=O)Nc3ccc(C)c(Oc4ccc5c(c4)CC(=O)N5)c3)cc2C(F)(F)F)CC1` has a remaining binding of 100% (binding; competition with immobilised ligand; 1 µM).
For `O=C(NCC1CCOCC1)c1n[nH]cc1NC(=O)c1c(F)cccc1F`, the remaining binding was 90% (binding; competition with immobilised ligand; 1 µM).
The remaining binding of `NS(=O)(=O)c1cc(NC(=O)C2(c3ccccc3Cl)CC2)ccc1Oc1cccc(Cl)c1` is reported as 81% (cell-free assay; competition with immobilised ligand; 1 µM).
`CN(c1nccc(-c2cnn3ncccc23)n1)C1CC1` has a remaining binding of 100% (binding; 1 µM).
The remaining binding of `CSc1cccnc1N1CCN(Cc2nc3ccccc3[nH]2)CC1` is reported as 98% (cell-free assay; competition with immobilised ligand; 1 µM).
With `c1cncc(-c2cccc(Nc3nccc(NC4CCCCC4)n3)c2)c1` the remaining binding was 71% (binding; competition with immobilised ligand; 10 µM).
`CN(C)c1nccc(-c2cnc3ncccn23)n1` gave a remaining binding of 94% (binding; 1 µM).
`C[C@@H](c1ccc(-n2cnc3c(N)ncnc32)cc1)N1CCc2nn(C)c(Cc3ccccc3)c2C1=O` has a remaining binding of 90% (binding; competition with immobilised ligand; 0.1 µM).
